Screens deposited in PubChem by PCMD.
eIF2B yeast act: modulators of yeast eIF2B activity; 27,000 tested, 0.91% active; S. cerevisiae eIF2B-epsilon R284H, GCN4-lacZ luminescence; AID 688; inhibition, % at 25 µM (by protocol);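 active = mutant luminescence inhibited past about 50% while wild type luminescence and mutant growth stay under set limits, limit read from the data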
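Times: 16 h growth with compound at 30 °C, 90 min Beta-Glo step; Assay system: yeast eIF2B-epsilon R284H mutant carrying GCN4–beta-galactosidase fusion; Measure: % inhibition of reporter signal and growth versus controls; Dosing: one concentration, 25 µM, 0.25% DMSO; Buffer or medium: YPD yeast growth medium; Measured by: Beta-Glo luminescence plus absorbance at 595 nm.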
Yeast growth tox: Compounds toxic to wild-type S. cerevisiae growth | A595 turbidity, 16 h | 30,000 tested, 0.3% active | growth inhibition, % at 25 µM (by protocol);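 active = mutant and wild-type yeast strains alike exhibit over 30% growth inhibition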;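 note: 0% = untreated cell controls and 100% = YPD media blanks without cells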
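System: S. cerevisiae wild-type or eIF2Bepsilon-R284H mutant strain; times: 16 h growth with compound, 30 °C; signal: absorbance at 595 nm (turbidity); measure: growth inhibition (%) versus cell controls and blanks; compound: 25 µM single dose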
* = called active by the depositor; / = no result given. Hits are enriched below; roughly 1% of the tested compounds scored in any of these assays.

SMILES	eIF2B yeast act	Yeast growth tox
CCOC(=O)c1nn(-c2cccc(Cl)c2)c2nc(CC(C)C)c(C#N)c(=O)n12	50*	1
CCOC(=O)CC(=O)CSc1nc(C)cc(-c2cccnc2)c1C#N	55*	-8
COC(=O)c1c(C)n(-c2ccc(C)cc2)c2ccc(O)cc12	/	25
O=c1ccnc(S/C=C/c2ccccc2)[nH]1	66*	7
Cc1ccc(NS(=O)(=O)N(C)C)cc1	-12	-5
COc1ccc(OCC(=O)Nc2ncc3c(n2)CC(C)(C)CC3=O)cc1	3	-9
CCOC(=O)c1c(N)nn(C(C)=O)c1-c1ccccc1	54*	-3
O=C(Nc1ccc(OC(F)F)cc1)Nc1cccc(C(F)(F)F)c1	/	-8
O=C(Nc1ccccc1N1CCN(C(=O)c2ccccc2)CC1)c1cc2ccccc2o1	50*	-30
CCn1nc(C)c(NS(=O)(=O)c2ccccc2)c1C	-32	21
CC(C)(C)C(=O)C(Cc1ccccc1)n1cncn1 (configuration not stated)	26	62*
CCS(=O)(=O)N1CCN(C(=O)c2ccccc2)CC1	11	12
Cc1ccc(-n2c(C)cc(C3N=C(N)Nc4nc5ccccc5n43)c2C)c(C)c1 (configuration not stated)	63	92*
Cc1nonc1NCn1nnc2ccccc21	/	0
C=CCNc1nc(-c2cccc(OC)c2O)nc2ccccc12	57*	-19
COc1cc(S(=O)(=O)NCC2CCCO2)ccc1Br (configuration not stated)	/	10
CC(=O)c1sc(-c2c(C)nc3sccn23)nc1C1CCCC1	13	4
O=CNC(Cc1ccccc1)C(=O)O (configuration not stated)	0	5
C=CCn1c(=O)/c(=C2/SC(C)=C(C)N2CC)s/c1=C1/C(=O)N(C)C(=S)N1c1ccccc1	0	0
O=c1c(Cl)c(NCCCO)cnn1-c1nc2ccccc2[nH]1	56*	29
COc1ccc(S(=O)(=O)CCC(=O)N2CC(=O)N(CCc3ccccc3)C(=O)C2)cc1	25	4
CC(=O)C1=C(C)NC(C)=C(C(C)=O)C1c1ccc(-c2ccccc2Cl)o1	27	-13
O=S(=O)(Cc1ccc(Cl)cc1)N1CCCC1	/	-5
CCOC(=O)N1CCN(Cc2nc(-c3ccc(C)cc3)no2)CC1	30	-7
O=C1c2cccc3cccc(c23)C(=O)N1c1ccncc1	-56	44*
SMILES	eIF2B yeast act	Yeast growth tox
CC(Sc1c[nH]c2ccccc12)C(=O)O (configuration not stated)	0	-1
COC(=O)CSc1nnc2n(-c3ccc(OC)cc3)c(=O)c3c4c(sc3n12)CCCCC4	74*	1
CCOc1cc(-c2nc(-c3cc(OC)c(OC)c(OC)c3)no2)cc(OCC)c1OCC	4	-16
COc1ccc(-n2c(=O)c3ccccc3n(CC(=O)NC3CCCCC3)c2=O)cc1	/	4
CCOCC(=O)Nc1cccc(NC(C)=O)c1	72*	0
c1ccc(SCCc2ccncc2)cc1	/	9
Cn1c(=O)[nH]c(=O)c2c1nc(Br)n2Cc1ccccc1Cl	9	10
Cc1ccc(SCc2cc(=O)[nH]c(N3CCN(Cc4ccc5c(c4)OCO5)CC3)n2)cc1	60*	-17
CCC(=O)N1CCc2cc(S(=O)(=O)NC(C(=O)NCc3ccc(F)cc3)C(C)C)ccc21 (configuration not stated)	27	2
CN1C(=O)c2ccccc2C(C(=O)O)C1c1cn(C)c2ccccc12 (configuration not stated)	-9	4
N#CCCN(C(=O)CSc1nc(-c2ccccc2)cn1N)c1ccc(F)cc1	/	11
c1ccc(NCn2cncn2)nc1	10	3
CCOC(=O)C1CCCN(C(=O)c2cc3c(C)nc4ccccc4c3o2)C1 (configuration not stated)	65*	-27
COc1ccc(-c2nn(C)c(=O)c3ccccc23)cc1CNC(=O)CN1CCOCC1	21	9
COC(=O)C(NC(C)=O)(Nc1nc(C)cs1)C(F)(F)F (configuration not stated)	/	16
COc1cccc(-c2nnc(-c3ccc(C(F)(F)F)cc3)o2)c1	-30	-3
